PMC8764296 (International Journal of Nanomedicine, 2022)

Assay: Liver microsomal stability
Format: in vitro ADME
Conditions: mouse liver microsomes 0.5 mg/mL, 50 μM, 37 °C, 4 hours incubation
How it was run: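 Compound at 50 μM (in vehicle or micelles), with coumarin as control, was preincubated 5 min at 37 °C with mouse liver microsomes (0.5 mg/mL) in PBS pH 7.4. Reactions were started with an NADPH-generating system (3 mM NADPH, 7.2 mM MgCl2, 6 mM G6P, 3 unit G6PDH) and sampled at 0, 5, 30 min and 1, 2, 4 h. Samples were DMSO-extracted for HPLC. ke from lnC versus t gave t1/2 and CL. Triplicate, mean and SD.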

O=c1ccc2ccccc2o1 [Coumarin]
level remaining in liver microsome: 10.7 ± 2.2%
